Measured values from PMC8861878 (The Journal of pharmacy and pharmacology, 2020).
Where “and” joins values, the source holds several entries; their conditions need not be identical. Identical values can stand only once.

Experiments:
expressed UGT enzymes = assay: Reaction phenotyping with expressed UGT enzymes; assay type: in vitro ADME, human; details: isobavachin at 10 μM (Figure S4B)
CYP2E1 = CYP2E1 (Homo sapiens, UniProt P05181); assay: Inhibition of CYP2E1; assay type: in vitro ADME; details: isobavachin 1, 10, 100 μM; substrate chlorzoxazone (200 μM)
Outline: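 Recombinant human CYPs (CYP1A2 and 3A4 at 0.05 mg/ml; CYP2C8 and 2E1 at 0.1 mg/ml) with probe substrate in Tris-HCl 50 mM pH 7.4, MgCl2 5 mM and NADPH 1 mM at 37 °C for 60 min. Run without (control) or with test compound at 1, 10 or 100 μM. Acetonitrile stop; metabolite by UHPLC-TQD-MS; activity versus control, triplicate.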

[1] = intragastric administration of Psoraleae Fructus extracts (1.2 g/kg); cited from earlier work
[2] = Mono-oxidation of isobavachin by pooled HLM, enzyme kinetics; assay type: in vitro ADME, human
[3] = Glucuronidation of isobavachin by pooled HLM, enzyme kinetics; assay type: in vitro ADME, human
expressed CYP enzymes = assay: Reaction phenotyping with expressed CYP enzymes; assay type: in vitro ADME, human; details: isobavachin at 10 μM (Figure S4A)
UGT2B7 = molecular target: T1, UGT2B7 (Homo sapiens, UniProt P16662); assay: Inhibition of UGT2B7; assay type: in vitro ADME
T1 sequence (P16662 24-529): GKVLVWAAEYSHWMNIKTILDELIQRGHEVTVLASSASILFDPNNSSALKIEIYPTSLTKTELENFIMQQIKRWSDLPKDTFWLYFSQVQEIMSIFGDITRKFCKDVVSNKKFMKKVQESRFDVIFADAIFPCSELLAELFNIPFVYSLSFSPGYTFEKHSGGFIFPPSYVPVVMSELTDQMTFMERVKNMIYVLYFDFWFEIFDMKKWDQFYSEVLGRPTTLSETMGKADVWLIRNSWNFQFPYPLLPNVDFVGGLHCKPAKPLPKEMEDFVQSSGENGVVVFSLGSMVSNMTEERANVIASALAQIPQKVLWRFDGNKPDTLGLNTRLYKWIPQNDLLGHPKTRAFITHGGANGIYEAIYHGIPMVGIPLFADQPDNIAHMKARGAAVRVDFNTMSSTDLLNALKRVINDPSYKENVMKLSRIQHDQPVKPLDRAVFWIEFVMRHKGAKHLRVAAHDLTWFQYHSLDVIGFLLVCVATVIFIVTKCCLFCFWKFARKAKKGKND

UGT1A1 = molecular target: T2, UGT1A1 (Homo sapiens, UniProt P22309); assay: Glucuronidation of isobavachin by recombinant UGT1A1, enzyme kinetics; assay type: in vitro ADME; details: formation of G1, substrate inhibition model
T2 sequence (P22309 26-533): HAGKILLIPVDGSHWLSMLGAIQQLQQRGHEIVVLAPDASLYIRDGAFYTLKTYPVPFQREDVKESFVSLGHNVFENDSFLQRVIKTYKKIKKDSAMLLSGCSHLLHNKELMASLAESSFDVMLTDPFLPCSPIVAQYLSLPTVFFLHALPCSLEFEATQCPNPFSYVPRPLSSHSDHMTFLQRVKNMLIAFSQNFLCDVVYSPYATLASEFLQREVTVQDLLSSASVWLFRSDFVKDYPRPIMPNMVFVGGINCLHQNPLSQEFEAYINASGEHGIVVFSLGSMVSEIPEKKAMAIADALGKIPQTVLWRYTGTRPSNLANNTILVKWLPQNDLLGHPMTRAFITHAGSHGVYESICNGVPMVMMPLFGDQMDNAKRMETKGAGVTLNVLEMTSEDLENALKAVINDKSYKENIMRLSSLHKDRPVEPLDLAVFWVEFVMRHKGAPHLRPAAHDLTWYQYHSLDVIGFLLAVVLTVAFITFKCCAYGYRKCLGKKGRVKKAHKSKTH

UGT1A9 = molecular target: T3, UGT1A9 (Homo sapiens, UniProt O60656); assay: Inhibition of UGT1A9; assay type: in vitro ADME
T3 sequence (O60656 26-530): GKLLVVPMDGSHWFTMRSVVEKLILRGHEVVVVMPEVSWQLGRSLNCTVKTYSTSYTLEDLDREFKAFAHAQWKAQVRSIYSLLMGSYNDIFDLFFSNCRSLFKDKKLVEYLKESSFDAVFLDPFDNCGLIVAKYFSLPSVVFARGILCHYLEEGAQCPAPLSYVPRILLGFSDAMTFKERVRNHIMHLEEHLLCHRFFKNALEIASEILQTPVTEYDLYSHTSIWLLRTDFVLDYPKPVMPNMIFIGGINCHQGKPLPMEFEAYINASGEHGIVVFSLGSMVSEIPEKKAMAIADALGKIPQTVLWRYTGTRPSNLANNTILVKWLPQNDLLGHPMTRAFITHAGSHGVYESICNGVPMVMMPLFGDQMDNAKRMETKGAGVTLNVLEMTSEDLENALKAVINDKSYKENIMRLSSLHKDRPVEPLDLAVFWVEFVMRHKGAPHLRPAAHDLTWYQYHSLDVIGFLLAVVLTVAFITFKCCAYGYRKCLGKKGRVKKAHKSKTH

UGT1A6 = molecular target: T4, UGT1A6 (Homo sapiens, UniProt P19224); assay: Glucuronidation of isobavachin by recombinant UGT1A6, enzyme kinetics; assay type: in vitro ADME; details: substrate inhibition constant, substrate inhibition model
T4 sequence (P19224 27-532): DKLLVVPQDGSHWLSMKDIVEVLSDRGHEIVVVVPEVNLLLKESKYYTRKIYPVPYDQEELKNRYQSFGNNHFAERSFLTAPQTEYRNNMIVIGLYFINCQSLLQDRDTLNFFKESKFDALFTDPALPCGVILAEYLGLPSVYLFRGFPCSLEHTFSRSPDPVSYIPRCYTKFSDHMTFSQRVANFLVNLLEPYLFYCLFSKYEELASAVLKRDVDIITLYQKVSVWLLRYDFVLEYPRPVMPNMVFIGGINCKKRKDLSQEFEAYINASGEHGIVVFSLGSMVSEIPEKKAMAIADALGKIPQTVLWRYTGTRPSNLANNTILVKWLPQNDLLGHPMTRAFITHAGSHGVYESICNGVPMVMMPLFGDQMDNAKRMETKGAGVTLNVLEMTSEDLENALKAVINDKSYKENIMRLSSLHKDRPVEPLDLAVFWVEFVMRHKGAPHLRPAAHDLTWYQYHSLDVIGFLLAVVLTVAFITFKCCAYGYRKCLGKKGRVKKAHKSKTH

[4] = based on the smallest AIC and SC values

CYP2E1, sequence (P05181 whole entry): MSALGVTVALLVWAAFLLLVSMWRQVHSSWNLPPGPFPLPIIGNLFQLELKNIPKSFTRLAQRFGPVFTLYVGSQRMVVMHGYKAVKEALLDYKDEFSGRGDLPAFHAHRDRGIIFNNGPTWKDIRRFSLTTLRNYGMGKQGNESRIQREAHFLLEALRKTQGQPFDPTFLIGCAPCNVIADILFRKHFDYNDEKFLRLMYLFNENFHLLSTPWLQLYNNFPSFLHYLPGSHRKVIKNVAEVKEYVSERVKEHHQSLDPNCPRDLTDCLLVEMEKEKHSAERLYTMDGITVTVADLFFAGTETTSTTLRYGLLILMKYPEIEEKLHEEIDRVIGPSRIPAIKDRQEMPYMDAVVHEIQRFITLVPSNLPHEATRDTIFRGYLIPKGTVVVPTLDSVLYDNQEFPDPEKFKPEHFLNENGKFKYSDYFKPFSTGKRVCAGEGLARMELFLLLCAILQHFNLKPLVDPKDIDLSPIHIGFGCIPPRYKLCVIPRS

In the case of `CC(C)=CCc1c(O)ccc2c1O[C@H](c1ccc(O)cc1)CC2=O` [isobavachin], the “UGT enzymes involved in glucuronidation” value (expressed UGT enzymes) is given as “UGT1A1, 1A6, 1A7, 1A8, 1A9 and 2B4 have an important role in glucuronidation reaction”, the inhibitory effects (CYP2E1) is given as “negligible or weak” and the exposure [1] is given as “about 13.2 nM”. The “CLint (CLmax)” value ([2]; formation of M1, substrate inhibition model) was 59.81 μl/min per mg and 59.81 ± 21.18 μl/min per mg, the “CLint (CLmax)” value ([2]; formation of M2, Michaelis–Menten model) was 5.53 ± 0.93 μl/min per mg and the “CLint (CLmax)” value ([3]; formation of G1, Hill equation (CLmax)) was 148.79 ± 9.36 μl/min per mg. For the same molecule, the “CLint (CLmax)” value ([3]; formation of G2, substrate inhibition model) was 21.82 ± 4.35 μl/min per mg, the “CYP isozymes participating in oxidation” value (expressed CYP enzymes) was “CYP1A1, 1A2, 1B1, 2C8, 2C9, 2C19 and 2D6 all participated in the oxidation” and the IC50 (UGT2B7) was 90 ± 10 nM. The residual activities (UGT2B7; 10 μM isobavachin) was 19.32 % of the negative control, the Ki (UGT2B7; substrate zidovudine, mixed-type model (not selected)) was 40 ± 10 nM and the Ki (UGT2B7; substrate zidovudine, non-competitive model (selected, smallest AIC and SC)) was 50 ± 10 nM. The Inhibition type (UGT2B7; [4]) was “non-competitive inhibition mode”, the α (UGT2B7; substrate zidovudine, mixed-type model) was 1.80 ± 0.93 and the Ki (UGT1A1; substrate inhibition constant) was 40820 ± 9700 nM. For the same molecule, the Vmax (UGT1A1) was 7735.0 ± 1186.0 pmol/min per mg, the IC50 (UGT1A9) was 1210 ± 300 nM and the residual activities (UGT1A9; 10 μM isobavachin) was 16.51 % of the negative control. It also gave a Ki (UGT1A9; substrate propofol, competitive model (not selected)) of 200 ± 30 nM, a Ki (UGT1A9; substrate propofol, mixed-type model (not selected)) of 430 ± 140 nM and a Ki (UGT1A9; substrate propofol, non-competitive model (selected, smallest AIC and SC)) of 440 ± 40 nM. For the same molecule, the Inhibition type (UGT1A9; [4]) was “non-competitive inhibition mode”, the α (UGT1A9; substrate propofol, mixed-type model) was 1.05 ± 0.70 and the Ki (UGT1A6; formation of G1) was 21970 ± 5840 nM. It also gave a Ki (UGT1A6; formation of G2) of 12710 ± 2600 nM.
